{"source": "ChEMBL document CHEMBL3217705", "about": "“Synthesis and evaluation of stable substrate analogs as potential modulators of cyclodiphosphate synthase IspF” (Medchemcomm, 2013)", "key": {"[1]": {"target": "T1, 2-C-methyl-D-erythritol 2,4-cyclodiphosphate synthase (Escherichia coli (strain K12), UniProt P62617)", "T1 sequence (P62617 whole entry)": "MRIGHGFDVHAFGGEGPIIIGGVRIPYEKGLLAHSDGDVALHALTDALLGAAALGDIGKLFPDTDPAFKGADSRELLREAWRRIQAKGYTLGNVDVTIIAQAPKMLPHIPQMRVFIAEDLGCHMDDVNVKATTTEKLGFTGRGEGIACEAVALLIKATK", "test": "Inhibition of Escherichia coli IspF by HPLC based […] formation assay"}, "[2]": {"target": "T2, 2-C-methyl-D-erythritol 2,4-cyclodiphosphate synthase (Escherichia coli (strain K12)) (UniProt P62617)", "T2 sequence (whole entry)": "T1 sequence (P62617 whole entry)", "test": "Inhibition of Escherichia coli IspF-MEP complex at 700 uM by HPLC based […] formation assay", "outline": "(§1)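 E. coli IspF alone or preformed IspF–MEP complex was incubated with 100 µM CDPME2P substrate. Test agents were present at 1000 µM or 700 µM, either without or after a 30 min pre-incubation. The rate of CMP formation was compared with a no-compound control run under the same pre-incubation; residual activity was taken after pre-incubation.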"}, "[3]": {"target": "T2, 2-C-methyl-D-erythritol 2,4-cyclodiphosphate synthase (Escherichia coli (strain K12))", "test": "Activation of Escherichia coli IspF-MEP complex assessed as increase in rate of […] formation at 1000 uM by HPLC based […] formation assay relative to untreated control", "outline": "as §1"}, "[4]": {"target": "T2, 2-C-methyl-D-erythritol 2,4-cyclodiphosphate synthase (Escherichia coli (strain K12))", "test": "Activation of Escherichia coli IspF-MEP complex assessed as increase in rate of […] formation at 1000 uM pre-incubated for 30 mins by HPLC based […] formation assay relative to untreated control", "outline": "as §1"}, "[5]": {"target": "T2, 2-C-methyl-D-erythritol 2,4-cyclodiphosphate synthase (Escherichia coli (strain K12))", "test": "Activation of Escherichia coli IspF assessed as increase in rate of […] formation at 1000 uM pre-incubated for 30 mins by HPLC based […] formation assay relative to untreated control", "outline": "as §1"}, "[6]": {"target": "T2, 2-C-methyl-D-erythritol 2,4-cyclodiphosphate synthase (Escherichia coli (strain K12))", "test": "Activation of Escherichia coli IspF assessed as assessed as residual enzyme activity at 1000 uM pre-incubated for 30 mins by HPLC based […] formation assay relative to untreated control", "outline": "as §1"}, "[7]": {"target": "T2, 2-C-methyl-D-erythritol 2,4-cyclodiphosphate synthase (Escherichia coli (strain K12))", "test": "Activation of Escherichia coli IspF assessed as increase in rate of […] formation at 1000 uM by HPLC based […] formation assay relative to untreated control", "outline": "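IspF activity was read as the rate of CMP formation from 100 µM CDPME2P, with the test compound at 1000 µM. The rate is expressed relative to a control run without compound.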"}, "[8]": {"target": "T2, 2-C-methyl-D-erythritol 2,4-cyclodiphosphate synthase (Escherichia coli (strain K12))", "test": "Activation of Escherichia coli IspF assessed as residual enzyme activity at 500 uM pre-incubated for 30 mins by HPLC based CMP formation assay"}, "[9]": {"target": "T2, 2-C-methyl-D-erythritol 2,4-cyclodiphosphate synthase (Escherichia coli (strain K12))", "test": "Activation of Escherichia coli IspF-MEP complex assessed as increase in rate of […] formation at 100 uM pre-incubated for 30 mins by HPLC based […] formation assay relative to untreated control"}, "[10]": {"target": "T2, 2-C-methyl-D-erythritol 2,4-cyclodiphosphate synthase (Escherichia coli (strain K12))", "test": "Activation of Escherichia coli IspF assessed as increase in rate of […] formation at 100 uM pre-incubated for 30 mins by HPLC based […] formation assay relative to untreated control"}, "[11]": {"target": "T2, 2-C-methyl-D-erythritol 2,4-cyclodiphosphate synthase (Escherichia coli (strain K12))", "test": "Activation of Escherichia coli IspF-MEP complex assessed as increase in rate of […] formation at 100 uM by HPLC based […] formation assay relative to untreated control"}, "[12]": {"target": "T2, 2-C-methyl-D-erythritol 2,4-cyclodiphosphate synthase (Escherichia coli (strain K12))", "test": "Inhibition of Escherichia coli IspF-MEP complex at 100 uM pre-incubated for 30 mins by HPLC based […] formation assay"}, "[13]": {"target": "T2, 2-C-methyl-D-erythritol 2,4-cyclodiphosphate synthase (Escherichia coli (strain K12))", "test": "Inhibition of Escherichia coli IspF at 500 uM by HPLC based CMP formation assay"}, "[14]": {"target": "T2, 2-C-methyl-D-erythritol 2,4-cyclodiphosphate synthase (Escherichia coli (strain K12))", "test": "Inhibition of Escherichia coli IspF-MEP complex at 500 uM by HPLC based CMP formation assay", "details": "TDE = time-dependent effect"}, "[15]": {"target": "T2, 2-C-methyl-D-erythritol 2,4-cyclodiphosphate synthase (Escherichia coli (strain K12))", "test": "Inhibition of Escherichia coli IspF-MEP complex at 700 uM pre-incubated for 30 mins by HPLC based […] formation assay relative to untreated control", "outline": "as §1"}, "[16]": {"target": "T1, 2-C-methyl-D-erythritol 2,4-cyclodiphosphate synthase", "test": "Inhibition of Escherichia coli IspF-MEP complex by HPLC based […] formation assay"}}, "note": "Activity calls are given as the source filed them. No cut-off for these calls is given here."}
{"molecule": "Nc1ccn([C@@H]2O[C@H](COP(=O)(O)OP(=O)(O)O)[C@@H](O)[C@H]2O)c(=O)n1", "values": [{"measurement": "IC50", "setting": "[1]", "result": 768, "unit": "µM"}, {"measurement": "inhibition", "setting": "[2]", "result": "inactive"}]}
{"molecule": "C[C@](O)(CO)[C@H](O)COP(=O)(O)CP(=O)(O)O", "values": [{"measurement": "Activity", "setting": "[3]", "result": "inactive"}, {"measurement": "Activity", "setting": "[4]", "result": "inactive"}, {"measurement": "fold change (FC)", "setting": "[5]", "result": 8.7}, {"measurement": "Activity", "setting": "[6]", "result": 54, "unit": "%"}, {"measurement": "fold change (FC)", "setting": "[7]", "result": 1.8}]}
{"molecule": "C[C@](O)(CO)[C@H](O)COP(=O)(O)OP(=O)(O)OC[C@H]1O[C@@H](n2ccc(N)nc2=O)[C@H](O)[C@@H]1O", "values": [{"measurement": "Activity", "setting": "[8]", "result": "inactive"}, {"measurement": "Activity", "setting": "[9]", "result": "inactive"}, {"measurement": "Activity", "setting": "[10]", "result": "inactive"}, {"measurement": "Activity", "setting": "[11]", "result": "inactive"}]}
{"molecule": "C[C@](O)(CO)[C@H](O)COP(=O)(O)CP(=O)(O)OC[C@H]1O[C@@H](n2ccc(N)nc2=O)[C@H](O)[C@@H]1O", "values": [{"measurement": "Activity", "setting": "[8]", "result": "inactive"}, {"measurement": "fold change (FC)", "setting": "[9]", "result": 1.3}, {"measurement": "fold change (FC)", "setting": "[10]", "result": 2.2}, {"measurement": "Activity", "setting": "[11]", "result": "Active"}]}
{"molecule": "C[C@@](CO)(OP(=O)(O)O)[C@H](O)COP(=O)(O)CP(=O)(O)OC[C@H]1O[C@@H](n2ccc(N)nc2=O)[C@H](O)[C@@H]1O", "values": [{"measurement": "Activity", "setting": "[8]", "result": 60, "unit": "%"}, {"measurement": "inhibition", "setting": "[12]", "result": 37, "unit": "%"}, {"measurement": "fold change (FC)", "setting": "[10]", "result": 7.6}, {"measurement": "inhibition", "setting": "[13]", "result": "inactive"}, {"measurement": "inhibition", "setting": "[14]", "result": "tde"}]}
{"molecule": "Nc1ccn([C@@H]2O[C@H](COP(=O)(O)CP(=O)(O)O)[C@@H](O)[C@H]2O)c(=O)n1", "values": [{"measurement": "inhibition", "setting": "[15]", "result": 74, "unit": "%"}, {"measurement": "IC50", "setting": "[1]", "result": 797, "unit": "µM"}, {"measurement": "inhibition", "setting": "[2]", "result": 69, "unit": "%"}, {"measurement": "IC50", "setting": "[16]", "result": 343, "unit": "µM"}]}
